Reference: ChEMBL document CHEMBL1140243, “Synthesis and SAR of 2,3-diarylpyrrole inhibitors of parasite cGMP-dependent protein kinase as novel anticoccidial agents” (Bioorg Med Chem Lett, 2005)

Legend:
[1] = target: cGMP-dependent protein kinase (Eimeria tenella, UniProt Q8MMZ8); assay: In vitro inhibition of Eimeria tenella cGMP-dependent protein kinase
Eimeria acervulina = assay: Anticoccidial activity (percent reduction in oocyst production) against Eimeria acervulina in white leghorn chickens at 100 ppm; assay type: functional; parameters: scale not given: the % may be the effect or the level left
Outline: (§1)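 White Leghorn chicks were acclimated, then at 3 days old sorted by weight and randomized to medicated or control diets. There were one or two replicates of two birds per treatment. After 24 h of premedication, one bird per replicate got E. acervulina and the other E. tenella, both drug-sensitive laboratory strains. Inocula were sporulated oocysts in tap water, 0.25 mL per bird, giving low-to-moderate infection.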

Eimeria tenella = assay: Anticoccidial activity (percent reduction in oocyst production) against Eimeria tenella in white leghorn chickens at 100 ppm; assay type: functional; parameters: scale not given: the % may be the effect or the level left; outline: as §1
Gallus gallus [2] = organism: Gallus gallus; assay: Anticoccidial activity (percent reduction in oocyst production) against Eimeria acervulina in white leghorn chickens at 25 ppm; assay type: functional; parameters: scale not given: the % may be the effect or the level left; outline: as §1
Gallus gallus [3] = organism: Gallus gallus; assay: Anticoccidial activity (percent reduction in oocyst production) against Eimeria praecox in chickens at 75 ppm; assay type: functional; parameters: scale not given: the % may be the effect or the level left
Gallus gallus [4] = organism: Gallus gallus; assay: Anticoccidial activity (percent reduction in oocyst production) against Eimeria mivati in chickens at 125 ppm; assay type: functional; parameters: scale not given: the % may be the effect or the level left
Gallus gallus [5] = organism: Gallus gallus; assay: Anticoccidial activity (percent reduction in oocyst production) against Eimeria tenella in chickens at 50 ppm; assay type: functional; parameters: scale not given: the % may be the effect or the level left; outline: as §1
Gallus gallus [6] = organism: Gallus gallus; assay: Anticoccidial activity (percent reduction in oocyst production) against Eimeria maxima in chickens at 75 ppm; assay type: functional; parameters: scale not given: the % may be the effect or the level left
Gallus gallus [7] = organism: Gallus gallus; assay: Anticoccidial activity (percent reduction in oocyst production) against Eimeria mivati in chickens at 50 ppm; assay type: functional; parameters: scale not given: the % may be the effect or the level left
Gallus gallus [8] = organism: Gallus gallus; assay: Anticoccidial activity (percent reduction in oocyst production) against Eimeria mitis in chickens at 50 ppm; assay type: functional; parameters: scale not given: the % may be the effect or the level left
Gallus gallus [9] = organism: Gallus gallus; assay: Anticoccidial activity (percent reduction in oocyst production) against Eimeria necatrix in chickens at 25 ppm; Range = 50-79 %; assay type: functional; parameters: scale not given: the % may be the effect or the level left
Gallus gallus [10] = organism: Gallus gallus; assay: Anticoccidial activity (percent reduction in oocyst production) against Eimeria necatrix in chickens at 125 ppm; assay type: functional; parameters: scale not given: the % may be the effect or the level left
Gallus gallus [11] = organism: Gallus gallus; assay: Half-life in the chicken; assay type: functional, organism-based
Gallus gallus [12] = organism: Gallus gallus; assay: Anticoccidial activity (percent reduction in oocyst production) against Eimeria maxima in chickens at 50 ppm; assay type: functional; parameters: scale not given: the % may be the effect or the level left
Gallus gallus [13] = organism: Gallus gallus; assay: Anticoccidial activity (percent reduction in oocyst production) against Eimeria praecox in chickens at 50 ppm; assay type: functional; parameters: scale not given: the % may be the effect or the level left
Gallus gallus [14] = organism: Gallus gallus; assay: Anticoccidial activity (percent reduction in oocyst production) against Eimeria mitis in chickens at 25 ppm; Range = 50-79 %; assay type: functional; parameters: scale not given: the % may be the effect or the level left
Gallus gallus [15] = organism: Gallus gallus; assay: Anticoccidial activity (percent reduction in oocyst production) against Eimeria necatrix in chickens at 75 ppm; assay type: functional; parameters: scale not given: the % may be the effect or the level left
Gallus gallus [16] = organism: Gallus gallus; assay: Anticoccidial activity (percent reduction in oocyst production) against Eimeria tenella in chickens at 125 ppm; assay type: functional; parameters: scale not given: the % may be the effect or the level left; outline: as §1
Gallus gallus [17] = organism: Gallus gallus; assay: Anticoccidial activity (percent reduction in oocyst production) against Eimeria acervulina in chickens at 50 ppm; assay type: functional; parameters: scale not given: the % may be the effect or the level left; outline: as §1
Gallus gallus [18] = organism: Gallus gallus; assay: Anticoccidial activity (percent reduction in oocyst production) against Eimeria tenella in chickens at 25 ppm; Range = 50-79 %; assay type: functional; parameters: scale not given: the % may be the effect or the level left; outline: as §1
Gallus gallus [19] = organism: Gallus gallus; assay: Anticoccidial activity (percent reduction in oocyst production) against Eimeria praecox in chickens at 25 ppm; Range = 50-79 %; assay type: functional; parameters: scale not given: the % may be the effect or the level left
Gallus gallus [20] = organism: Gallus gallus; assay: Anticoccidial activity (percent reduction in oocyst production) against Eimeria mitis in chickens at 125 ppm; assay type: functional; parameters: scale not given: the % may be the effect or the level left
Gallus gallus [21] = organism: Gallus gallus; assay: Anticoccidial activity (percent reduction in oocyst production) against Eimeria maxima in chickens at 25 ppm; Range = 50-79 %; assay type: functional; parameters: scale not given: the % may be the effect or the level left
Gallus gallus [22] = organism: Gallus gallus; assay: Anticoccidial activity (percent reduction in oocyst production) against Eimeria brunetti in chickens at 125 ppm; assay type: functional; parameters: scale not given: the % may be the effect or the level left
Gallus gallus [23] = assay: Oral bioavailability in the chicken; assay type: functional, organism-based
Gallus gallus [24] = organism: Gallus gallus; assay: Anticoccidial activity (percent reduction in oocyst production) against Eimeria maxima in chickens at 125 ppm; assay type: functional; parameters: scale not given: the % may be the effect or the level left
Gallus gallus [25] = organism: Gallus gallus; assay: Anticoccidial activity (percent reduction in oocyst production) against Eimeria necatrix in chickens at 50 ppm; assay type: functional; parameters: scale not given: the % may be the effect or the level left
Gallus gallus [26] = organism: Gallus gallus; assay: Anticoccidial activity (percent reduction in oocyst production) against Eimeria praecox in chickens at 125 ppm; assay type: functional; parameters: scale not given: the % may be the effect or the level left
Gallus gallus [27] = organism: Gallus gallus; assay: Anticoccidial activity (percent reduction in oocyst production) against Eimeria acervulina in chickens at 125 ppm; assay type: functional; parameters: scale not given: the % may be the effect or the level left; outline: as §1
Gallus gallus [28] = organism: Gallus gallus; assay: Anticoccidial activity (percent reduction in oocyst production) against Eimeria mivati in chickens at 75 ppm; assay type: functional; parameters: scale not given: the % may be the effect or the level left
Gallus gallus [29] = organism: Gallus gallus; assay: Anticoccidial activity (percent reduction in oocyst production) against Eimeria mitis in chickens at 75 ppm; assay type: functional; parameters: scale not given: the % may be the effect or the level left
Gallus gallus [30] = organism: Gallus gallus; assay: Anticoccidial activity (percent reduction in oocyst production) against Eimeria brunetti in chickens at 50 ppm; assay type: functional; parameters: scale not given: the % may be the effect or the level left
Gallus gallus [31] = organism: Gallus gallus; assay: Anticoccidial activity (percent reduction in oocyst production) against Eimeria brunetti in chickens at 75 ppm; assay type: functional; parameters: scale not given: the % may be the effect or the level left
Gallus gallus [32] = organism: Gallus gallus; assay: Anticoccidial activity (percent reduction in oocyst production) against Eimeria brunetti in chickens at 25 ppm; Range = 50-79 %; assay type: functional; parameters: scale not given: the % may be the effect or the level left
Gallus gallus [33] = organism: Gallus gallus; assay: Anticoccidial activity (percent reduction in oocyst production) against Eimeria mivati in chickens at 25 ppm; Range = 50-79 %; assay type: functional; parameters: scale not given: the % may be the effect or the level left
Gallus gallus [34] = organism: Gallus gallus; assay: Anticoccidial activity (percent reduction in oocyst production) against Eimeria tenella in chickens at 75 ppm; assay type: functional; parameters: scale not given: the % may be the effect or the level left; outline: as §1
Gallus gallus [35] = organism: Gallus gallus; assay: Anticoccidial activity (percent reduction in oocyst production) against Eimeria acervulina in chickens at 25 ppm; Range = 50-79 %; assay type: functional; parameters: scale not given: the % may be the effect or the level left; outline: as §1
Gallus gallus [36] = organism: Gallus gallus; assay: Anticoccidial activity (percent reduction in oocyst production) against Eimeria acervulina in chickens at 75 ppm; assay type: functional; parameters: scale not given: the % may be the effect or the level left; outline: as §1

cGMP-dependent protein kinase, sequence (Q8MMZ8 whole entry): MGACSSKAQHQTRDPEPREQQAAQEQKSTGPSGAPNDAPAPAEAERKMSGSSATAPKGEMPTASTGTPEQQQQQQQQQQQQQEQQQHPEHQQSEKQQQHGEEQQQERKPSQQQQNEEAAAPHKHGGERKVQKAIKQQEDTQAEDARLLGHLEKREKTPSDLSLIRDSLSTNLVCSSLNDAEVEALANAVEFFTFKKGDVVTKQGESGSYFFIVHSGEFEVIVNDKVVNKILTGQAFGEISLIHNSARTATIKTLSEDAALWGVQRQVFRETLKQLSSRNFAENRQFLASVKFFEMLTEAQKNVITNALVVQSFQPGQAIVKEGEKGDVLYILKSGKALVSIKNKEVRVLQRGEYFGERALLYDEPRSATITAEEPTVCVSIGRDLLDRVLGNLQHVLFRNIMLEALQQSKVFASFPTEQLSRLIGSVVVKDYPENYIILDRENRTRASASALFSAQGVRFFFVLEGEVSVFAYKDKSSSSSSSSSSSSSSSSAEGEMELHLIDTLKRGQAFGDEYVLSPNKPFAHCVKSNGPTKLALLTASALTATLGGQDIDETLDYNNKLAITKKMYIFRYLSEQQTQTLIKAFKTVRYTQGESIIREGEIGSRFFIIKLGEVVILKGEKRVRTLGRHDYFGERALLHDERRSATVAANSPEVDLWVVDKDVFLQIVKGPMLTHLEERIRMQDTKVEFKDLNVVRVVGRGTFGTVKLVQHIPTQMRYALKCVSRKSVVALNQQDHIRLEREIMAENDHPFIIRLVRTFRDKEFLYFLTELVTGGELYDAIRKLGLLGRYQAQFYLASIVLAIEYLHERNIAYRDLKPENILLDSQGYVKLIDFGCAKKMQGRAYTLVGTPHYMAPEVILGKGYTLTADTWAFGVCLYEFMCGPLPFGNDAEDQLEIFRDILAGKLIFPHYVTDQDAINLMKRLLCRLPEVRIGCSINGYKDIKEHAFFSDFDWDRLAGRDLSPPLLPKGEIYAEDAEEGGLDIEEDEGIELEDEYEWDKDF

CN1CCC(c2cc(-c3ccncc3)c(-c3ccc(OC(F)(F)F)cc3)[nH]2)CC1
IC50 [1]: 46 nM
Activity (Eimeria acervulina): <50%
Activity (Eimeria tenella): >=80%

CN1CCC(c2cc(-c3ccncc3)c(-c3nccs3)[nH]2)CC1
IC50 [1]: 39.7 nM
Activity (Eimeria acervulina): <50%
Activity (Eimeria tenella): <50%

CN1CCC(c2[nH]c(-c3ccc(F)cc3)c(-c3ccncc3)c2Br)CC1
IC50 [1]: 1.2 nM
Activity (Eimeria acervulina): <50%
Activity (Eimeria tenella): <50%

NCCN1CCC(c2cc(-c3ccncc3)c(-c3ccc(F)cc3)[nH]2)CC1
IC50 [1]: 0.28 nM
Activity (Eimeria acervulina): <50%
Activity (Eimeria tenella): <50%

Cc1cc(-c2cc(C3CCN(C)CC3)[nH]c2-c2ccc(F)cc2)ccn1
IC50 [1]: 2.8 nM
Activity (Eimeria acervulina): <50%
Activity (Eimeria tenella): <50%

CN1CCC(c2cc(-c3ccncc3)c(-c3ccc(S(C)(=O)=O)cc3)[nH]2)CC1
IC50 [1]: 42 nM
Activity (Eimeria acervulina): <50%
Activity (Eimeria tenella): >=80%

CN1CCC(c2nc(-c3ccc(F)cc3)c(-c3ccncc3)s2)CC1
IC50 [1]: 1.5 nM
Activity (Gallus gallus [2]): 0%
Activity (Eimeria tenella): <50%

CN1CCC(c2cc(-c3ccncc3)c(-c3ccc(F)cc3)s2)CC1
IC50 [1]: 4.2 nM
Activity (Eimeria acervulina): >=80%
Activity (Eimeria tenella): >=80%

CN1CCC(c2cc(-c3ccncc3)c(-c3ccc(F)c(Cl)c3)[nH]2)CC1
IC50 [1]: 0.44 nM
Activity (Eimeria tenella): >=80%

CN1CCC(c2cc(-c3ccncc3)c(-c3ccc(F)cc3)[nH]2)CC1
IC50 [1]: 0.7 nM
Activity (Eimeria acervulina): >=80%
Activity (Eimeria tenella): >=80%

CN1CCC(c2cc(-c3ccncc3)c(-c3ccco3)[nH]2)CC1
IC50 [1]: 11.1 nM
Activity (Eimeria acervulina): <50%
Activity (Eimeria tenella): <50%

OCCCN1CCC(c2cc(-c3ccncc3)c(-c3ccc(F)cc3)[nH]2)CC1
IC50 [1]: 0.53 nM
Activity (Eimeria acervulina): >=80%

CN1CCC(c2cc(-c3ccccn3)c(-c3ccc(F)cc3)[nH]2)CC1
IC50 [1]: 23.6 nM
Activity (Eimeria acervulina): <50%
Activity (Eimeria tenella): <50%

Cc1cc(-c2cc(C3CCN(C)CC3)[nH]c2-c2ccc(F)cc2)on1
IC50 [1]: > 1000 nM
Activity (Eimeria acervulina): <50%
Activity (Eimeria tenella): <50%

OCCN1CCC(c2cc(-c3ccncc3)c(-c3ccc(F)cc3)[nH]2)CC1
IC50 [1]: 0.71 nM
Activity (Eimeria acervulina): >=80%
Activity (Eimeria tenella): >=80%

CN1CCC1CN1CCC(c2cc(-c3ccncc3)c(-c3ccc(F)cc3)[nH]2)CC1 (configuration not stated)
IC50 [1]: 0.28 nM
Activity (Eimeria acervulina): >=80%
Activity (Eimeria tenella): >=80%

CN1CCC(c2cc(-c3ccncc3)c(-c3ccsc3)[nH]2)CC1
IC50 [1]: 11.9 nM
Activity (Eimeria acervulina): <50%
Activity (Eimeria tenella): <50%

CCN1CCC(c2cc(-c3ccncc3)c(-c3ccc(F)cc3)[nH]2)CC1
Activity (Gallus gallus [3]): >=80%
Activity (Gallus gallus [4]): >=80%
Activity (Gallus gallus [5]): >=80%
Activity (Gallus gallus [6]): >=80%
Activity (Gallus gallus [7]): >=80%
Activity (Gallus gallus [8]): >=80%
Activity (Gallus gallus [9]): <79%
IC50 [1]: 0.28 nM
Activity (Gallus gallus [10]): >=80%
T1/2 (Gallus gallus [11]): 1.2 h
Activity (Gallus gallus [12]): >=80%
Activity (Gallus gallus [13]): >=80%
Activity (Gallus gallus [14]): <79%
Activity (Gallus gallus [15]): >=80%
Activity (Gallus gallus [16]): >=80%
Activity (Gallus gallus [17]): >=80%
Activity (Gallus gallus [18]): <79%
Activity (Eimeria acervulina): >=80%
Activity (Gallus gallus [19]): <79%
Activity (Gallus gallus [20]): >=80%
Activity (Gallus gallus [21]): <79%
Activity (Gallus gallus [22]): >=80%
bioavailability (Gallus gallus [23]): 84%
Activity (Gallus gallus [24]): >=80%
Activity (Gallus gallus [25]): >=80%
Activity (Gallus gallus [26]): >=80%
Activity (Gallus gallus [27]): >=80%
Activity (Gallus gallus [28]): >=80%
Activity (Gallus gallus [29]): >=80%
Activity (Gallus gallus [30]): >=80%
Activity (Gallus gallus [31]): >=80%
Activity (Gallus gallus [32]): <79%
Activity (Gallus gallus [33]): <79%
Activity (Gallus gallus [34]): >=80%
Activity (Eimeria tenella): >=80%
Activity (Gallus gallus [35]): <79%
Activity (Gallus gallus [36]): >=80%

CN1CCC(c2cc(-c3ccncc3)c(-c3ccc(Cl)cc3)[nH]2)CC1
IC50 [1]: 1 nM
Activity (Eimeria acervulina): >=80%
Activity (Eimeria tenella): <50%

NC1(CN2CCC(c3cc(-c4ccncc4)c(-c4ccc(F)cc4)[nH]3)CC2)CC1
IC50 [1]: 0.24 nM
Activity (Eimeria acervulina): <50%
Activity (Eimeria tenella): <50%
